Compounds with a hit are over-represented: about 3.2% of the library has one in this group of screens.
SMARCA2 activ: SMARCA2 (BRM) function activators, primary screen, cell-based, luminescence, high throughput | 370,000 tested, 1% active | MG213 cells, MMTV-luciferase reporter, dexamethasone, overnight | activation, % at 9.1 µM | AID 652017, 2013; in the data active means activation above about 7.8%
DAX1 inh-1: DAX1 (NR0B1) inhibitors, primary screen, cell-based, HEK293, Gal4-DAX1, luciferase luminescence | Nuclear receptor subfamily 0 group B member 1 (Homo sapiens), P51843 | HEK293 Gal4-DAX1 luciferase reporter | inhibition, % at 6.75 µM | 340,000 tested, 0.99% active | AID 504766, 2011;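 active means inhibition above the mean over all tested compounds plus 3 SD, cut at about 4.2% in these data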;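 further: inhibition shows as a rise in luminescence from relieved DAX1 repression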
Target sequence (P51843 207-470 limits assumed): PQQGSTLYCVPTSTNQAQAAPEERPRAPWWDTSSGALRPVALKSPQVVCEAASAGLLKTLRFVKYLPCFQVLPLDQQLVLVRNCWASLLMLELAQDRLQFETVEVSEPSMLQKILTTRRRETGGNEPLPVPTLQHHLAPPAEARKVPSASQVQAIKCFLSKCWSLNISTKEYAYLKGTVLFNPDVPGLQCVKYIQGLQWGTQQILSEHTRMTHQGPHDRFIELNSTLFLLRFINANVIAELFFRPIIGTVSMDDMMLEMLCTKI
JMJD2C inh: inhibitors of GASC-1 histone demethylase, primary screen, biochemical, fluorescence, DELFIA europium; Lysine-specific demethylase 4C (Homo sapiens), Q9H3R0; GST-JMJD2C(1-420) H3K9me3 demethylation; inhibition, % at 2.35 µM; 330,000 tested, 0.069% active;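 active means more than half of a compound's replicate wells show inhibition beyond 50%, single wells judged on their own value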;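 further: signal counts dimethyl H3K9 product captured on neutravidin plate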
DAX1 inh-2: DAX1 (NR0B1) inhibitors on StAR promoter, primary screen, cell-based, luminescence, SF-1 (NR5A1), full-length DAX-1. HEK293T StAR-luciferase reporter, SF-1/DAX-1 repression relief. inhibition, % at 6.8 µM. 370,000 tested, 1.1% active. AID 652010, 2013;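 active means inhibition above the mean over all tested compounds plus 3 SD, cut at about 3.6% in these data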;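 further: higher inhibition means more luminescence from relief of DAX-1 repression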
NR2E3 ag-1: NR2E3 agonists in two-hybrid cells, primary screen, cell-based, luminescence, CHO-S, Gal4-NCOR/VP16-NR2E3; 360,000 tested, 0.35% active; inhibition of corepressor binding, % at 3.98 µM; luciferase;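 active means inhibition above the mean of all tested compounds plus 3 SD, cut at about 70% in these data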;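 further: higher means lower luciferase signal from less NR2E3 corepressor binding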
Target sequence (Q9Y5X4 whole entry, looked up, the tested form may be a part): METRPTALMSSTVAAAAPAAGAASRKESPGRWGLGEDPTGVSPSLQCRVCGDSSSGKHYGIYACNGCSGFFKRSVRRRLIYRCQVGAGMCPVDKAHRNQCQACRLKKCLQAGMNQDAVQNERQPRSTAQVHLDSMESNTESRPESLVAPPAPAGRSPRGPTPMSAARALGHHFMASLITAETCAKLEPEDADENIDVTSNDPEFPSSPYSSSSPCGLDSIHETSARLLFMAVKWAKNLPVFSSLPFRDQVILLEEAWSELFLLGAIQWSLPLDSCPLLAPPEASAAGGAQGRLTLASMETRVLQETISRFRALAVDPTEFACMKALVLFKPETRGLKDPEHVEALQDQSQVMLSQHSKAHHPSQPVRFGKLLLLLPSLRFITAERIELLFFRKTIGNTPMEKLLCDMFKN
NR2E3 ag-2: inhibitors of NR2E3-RetCOR corepressor binding, primary screen, NR2E3 agonist project, biochemical, TR-FRET, GST-NR2E3, biotin-RetCOR; Photoreceptor-specific nuclear receptor (Homo sapiens), Q9Y5X4; 1536-well; inhibition of corepressor binding, % at 4.78 µM; 320,000 tested, 0.12% active; AID 2300, 2010;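 active means percent inhibition above the cutoff of mean plus 3 SD of all tested compounds, set per screening campaign, cut at about 20% in these data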
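System: GST-tagged NR2E3 plus biotinylated RetCOR corepressor; Buffer or medium: pH 7.5 Tris-based buffer; Probe or stimulus: RetCOR corepressor, biotinylated, 7 nM; Doses: compound at 4.8 µM, single dose; Schedule: 5 h incubation at 4 °C; Technique: time-resolved FRET; Evaluation: percent inhibition of TR-FRET ratio; Replication: one well per compound, singlicate testing.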
DAX1 conf: DAX1 (NR0B1) inhibitors relieving SF-1 repression, confirmation, cell-based, luminescence, HEK293T, full-length DAX-1, SF-1 activated StAR promoter; shares compounds with DAX1 inh-2; HEK293T StAR-promoter luciferase reporter, SF-1/DAX-1 repression; inhibition, % at 6.8 µM; 2,400 tested, 87% active; AID 652134, 2013;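 active means inhibition above the average of every tested compound plus 3 SD, cut at about 3.8% in these data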
SF1 AF2mut Luc: StAR reporter signal changes without DAX1, counter-screen for DAX1 inhibitor project, cell-based, luminescence, AF-2 mutant SF-1, transactivation | 2,400 tested, 78% active | inhibition, % at 6.8 µM | HEK293 StAR-luciferase, SF-1 AF2 mutant | shares compounds with DAX1 inh-2;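 active means inhibition above the mean of all tested compounds plus 3 SD, cut at about 3% in these data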
Numbers stand for hits; 0 = inactive; - = not tested or not shown.

SMILES | SMARCA2 activ | DAX1 inh-1 | JMJD2C inh | DAX1 inh-2 | NR2E3 ag-1 | NR2E3 ag-2 | DAX1 conf | SF1 AF2mut Luc
CN1C(=O)[C@@](O)(c2cccn2C)c2cc(Cl)ccc21 | 0 | - | - | 0 | - | - | - | -
CCN(Cc1ccccc1)c1ccc(/C=C(\C#N)c2ccccn2)cc1 | 0 | 0 | 0 | 5.1 | 0 | 0 | 3.7 | 5.7
O=C(O)c1ccc(N/N=C/c2cccc(F)c2)cc1 | 0 | 0 | 0 | 6.3 | 0 | 0 | 15 | 8.3
N#Cc1c(NC(=O)c2ccco2)sc2c1CCC2 | 0 | 0 | 0 | 9.4 | 0 | 0 | 9.1 | 3.7
COc1cccc(/C=C/C(=O)NNC(=O)c2ccco2)c1OC | 0 | 0 | - | 4.9 | 0 | 0 | 9.1 | 6.5
COCCCNC(=O)C[C@H]1C[C@H](C(=O)N2CCOCC2)[C@@]2(CCC3CCCC3)c3[nH]c4cc(-c5ccco5)ccc4c3CCN2C1=O | 0 | 0 | - | 5.8 | 0 | - | 0 | 0
COC(=O)C1CN(Cc2ccccc2)CCS(=O)(=O)N1Cc1cn(Cc2ccc(Cl)cc2)nn1 (stereo not given) | 0 | - | - | 0 | - | - | - | -
CCN(C[C@H]1[C@@H](c2ccc(C3=CCCC3)cc2)[C@H](CO)N1C(=O)c1cccnc1)S(=O)(=O)c1ccccc1[N+](=O)[O-] | 0 | - | - | 0 | - | - | - | -
Cc1ccc(-n2ccn(CC(=O)NCCc3ccccc3)c(=O)c2=O)cc1C | 0 | 0 | 0 | 0 | 0 | 0 | - | -
O=C(c1ccccc1)c1coc(-c2ccccc2)c1 | 0 | 0 | - | 7.5 | 0 | - | 14.4 | 5.0
CCCCc1ccc(/C(C)=N/NC(=O)C2CCCC2)cc1 | 0 | 0 | 0 | 0 | 0 | 0 | - | -
O=C(NC(=S)Nc1ccc(CN2CCOCC2)cc1)c1cc2ccccc2o1 | 0 | 0 | 0 | 0 | 0 | 0 | - | -
Cc1ccc2nc(-c3ccc(Cl)cc3)c(Cc3ccccc3C(F)(F)F)n2c1 | 0 | - | - | 7.7 | 0 | - | 3.7 | 3.7
CCOC(=O)C1(N(CC)CC)Sc2cc(C)ccc2NC1=O (stereo not given) | 0 | 0 | 0 | 0 | 0 | 0 | - | -
COc1ccc(-c2nnn(CC(=O)N(CC(=O)NC3CCCC3)c3ccccc3F)n2)cc1OC | 0 | 0 | 0 | 0 | 0 | 0 | - | -
Cc1ccnc(NC(=O)c2ccccc2NC(=O)c2ccccc2)c1 | 0 | 0 | 0 | 0 | 0 | 0 | - | -
COc1ccc(C2CCC3(CCC(=O)N3CCOC(=O)NCc3ccc(Cl)cc3)CC2)cc1 (stereo not given) | 0 | - | - | 0 | - | - | - | -
O=C(CCn1nnc2ccccc21)N1CCN(c2ccc(F)cc2)CC1 | 0 | - | - | 0 | - | - | - | -
O=C(Nc1ccc2c(c1)CCC2)Nc1ccc2c(c1)OCO2 | 0 | 0 | 0 | 0 | 0 | 0 | - | -
C/C(=N\NC(=O)c1ccncc1)c1ccc(NC(=O)c2ccc(Cl)cc2)cc1 | 0 | 0 | 0 | 7.5 | 0 | 0 | 0 | 2.9
Cc1ccc(NC(=O)OC2CC3CC2[C@H]2CCCCN2C3)cc1C (stereo not given in full) | 0 | - | - | 0 | - | - | - | -
CC1CN(C(=O)c2cc(S(=O)(=O)N(C)c3ccc(F)cc3)ccc2Cl)CC(C)O1 (stereo not given) | 0 | 0 | 0 | 0 | 0 | 0 | - | -
COc1ccc(OCc2cc(C(=O)N(C)Cc3nccn3C)no2)c2ccccc12 | 0 | 0 | 0 | 0 | 0 | 0 | - | -
COc1cc(C(=O)N/N=C(\C)c2ccccn2)cc(OC)c1OC | 0 | 0 | 0 | 8.3 | 0 | 0 | 0 | 0
Cc1ccc(-c2nc3ccc(Br)cn3c2Cc2ccsc2)cc1 | 0 | - | - | 4.7 | 0 | - | 8.6 | 5.8
SMILES | SMARCA2 activ | DAX1 inh-1 | JMJD2C inh | DAX1 inh-2 | NR2E3 ag-1 | NR2E3 ag-2 | DAX1 conf | SF1 AF2mut Luc
N=NC(=O)c1ccccc1Nc1c(O)[nH]c2ccccc12 | 0 | 0 | - | 6.1 | 0 | - | 11.4 | 7.8
COc1ccc(Nc2nc(-c3cccs3)cs2)cc1 | 0 | - | 0 | 7.1 | - | 0 | 19 | 11
Cc1ccc(OCc2csc(N)n2)cc1 | 0 | 0 | 0 | 5.1 | 0 | 0 | 0 | 0
COCCCN=Cc1c(C)[nH]n(-c2ccc(Br)c(C)c2)c1=O | 0 | 0 | 0 | 7.0 | 0 | 0 | 16 | 5.2
O=C(O)c1cccc(NC(=S)NC(=O)c2ccc3ccccc3c2)c1 | 0 | 0 | 0 | 11 | 0 | 0 | 8.0 | 4.4
COc1ccc(CNS(=O)(=O)/C=C/c2cc(C)ccc2CNC(=O)OC(C)(C)C)cc1 | 0 | - | - | 0 | - | - | - | -
Cc1ccsc1C(=O)NCCc1c[nH]c2ccccc12 | 0 | 0 | 0 | 4.6 | 0 | 0 | 5.9 | 2.9
CCN(N=O)c1ccc(C=C2C=Cc3ccccc32)cc1 | 0 | 0 | - | 6.6 | 0 | - | 9.3 | 5.7
COC(=O)[C@@]12C[C@@H](CC(=O)NCc3ccc(C)o3)C(=O)N(CCc3ccc(OC)c(OC)c3)C1=CCC(C)(C)C2 | 0 | - | - | 5.8 | - | - | 0 | 0
CCC(C)c1ccc(NC(=O)CSc2nnc(-c3cccc(C)c3)n2C)cc1 (stereo not given) | 0 | - | - | 0 | - | - | - | -
CCCC(=O)N1CCN(c2ccc(NC(=O)c3ccco3)cc2)CC1 | 0 | 0 | 0 | 0 | 0 | 0 | - | -
COc1cc(C(=O)Nc2ccc(NC(=O)c3ccco3)nc2)cc(OC)c1OC | 0 | 0 | 0 | 0 | 0 | 0 | - | -
Nc1nc(-c2ccccc2)c(-c2ccccc2)o1 | 0 | 0 | 0 | 0 | 0 | 0 | - | -
COc1cc(Cl)c(C)cc1NC(=O)CN1C(=O)C2CCCCC2C1=O (stereo not given) | 0 | 0 | 0 | 0 | 0 | 0 | - | -
Cn1c(C(=O)Nc2ccc3c(c2)OCO3)cc2sccc21 | 0 | 4.8 | 0 | 5.5 | 0 | 0 | 11 | 7.0
O=C(NCCC1=CCCCC1)c1ccc(F)cc1 | 0 | 0 | 0 | 6.4 | 0 | 0 | 17.8 | 6.3
Oc1ccc(Nc2nc(-c3cccs3)cs2)cc1 | 0 | 0 | 0 | 0 | 0 | 0 | - | -
O=C(O)c1ccc(/C=C2\CCCc3c2nc2ccccc2c3C(=O)O)cc1 | 0 | 0 | 0 | 0 | 0 | 0 | - | -
Cc1ccc(C(=O)CN2C(=O)NC3(CCCCCC3)C2=O)c(C)c1 | 0 | 0 | 0 | 5.5 | 0 | 0 | 4.2 | 3.8
COc1cc(SC)ccc1C(=O)NNC(=O)c1cc(C)oc1C | 0 | 0 | 0 | 11.8 | 0 | 0 | 6.9 | 5.0
COc1ccc(CCN(Cc2cccs2)S(=O)(=O)c2ccccc2)cc1OC | 0 | - | - | 0 | - | - | - | -
Cc1cc(C)n2nc(C(=O)Nc3ccc4c(c3)OCCO4)nc2n1 | 0 | 0 | 0 | 6.0 | 0 | 0 | 5.6 | 0
